# High-throughput results deposited in PubChem by several laboratories.
# Only some compounds are listed: those with a hit (about 2.9% of all), similar ones and a draw of the others.
# Dynein cargo inh: blocks dynein driven cargo transport along microtubules. 3617.4 mouse cells, GR-EGFP nuclear translocation imaging; test concentration mostly 20 µM; stimulated with dexamethasone, 1 µM; hits give low values. hit rate 0.47% among 220,000. z-score, hits read low. AID 1381;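 active = plate z-score of nuclear minus cytoplasmic receptor signal below a set negative limit, without overly bright fluorescence or cell loss, cut at about -3.5 in these data, passing the limit was not always enough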;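 note: z-score of nuclear minus cytoplasmic ring GR-EGFP intensity difference per well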
#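 Buffer or medium: tetracycline-free induction medium containing charcoal-stripped FBS / Reagent: dexamethasone agonist, 1.0 µM final, for 30 min / Technique: automated 10x imaging of fixed Hoechst-stained cells / Times: induction 48 h, compound 1 h, agonist 30 min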
# MEKK3 PB1 HTS: raises or lowers MEK5 binding to the human MEKK3 PB1 domain | Q99759 | bead-based flow cytometry, Alexa488-MEK5 binding to MEKK3; actives lie on both sides; 0 = blocked by unlabeled MEK5, 100 = vehicle | binding response (% of control), % at 10 µM | hit rate 1.4% among 290,000;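 active = binding response more than 3 SD above or below the average of its plate-row segment, actives on both sides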;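 note: Alexa488 bead fluorescence after subtracting the streptavidin-only scavenger bead signal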
# Target sequence (Q99759 whole entry, looked up, the tested form may be a part): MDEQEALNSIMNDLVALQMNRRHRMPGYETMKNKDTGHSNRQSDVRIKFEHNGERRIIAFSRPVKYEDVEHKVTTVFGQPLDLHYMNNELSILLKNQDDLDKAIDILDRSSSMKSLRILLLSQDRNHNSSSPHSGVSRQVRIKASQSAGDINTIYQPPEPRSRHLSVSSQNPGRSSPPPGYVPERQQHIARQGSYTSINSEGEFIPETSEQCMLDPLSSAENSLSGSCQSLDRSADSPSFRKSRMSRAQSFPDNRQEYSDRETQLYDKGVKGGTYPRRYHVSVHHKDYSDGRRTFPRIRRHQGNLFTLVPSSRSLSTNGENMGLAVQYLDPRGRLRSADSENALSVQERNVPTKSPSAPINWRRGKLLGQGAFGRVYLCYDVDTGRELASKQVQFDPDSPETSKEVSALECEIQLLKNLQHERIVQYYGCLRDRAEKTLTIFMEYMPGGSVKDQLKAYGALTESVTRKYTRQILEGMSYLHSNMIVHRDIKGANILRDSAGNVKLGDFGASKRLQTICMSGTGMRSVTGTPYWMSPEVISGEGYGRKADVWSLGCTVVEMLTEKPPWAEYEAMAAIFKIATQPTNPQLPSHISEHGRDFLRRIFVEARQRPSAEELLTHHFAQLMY
# MEKK2mut PB1 HTS: signal of MEK5 binding to mutant human MEKK2 PB1 domain. AID 1530. bead flow cytometry, Alexa488-MEK5 binding to MEKK2 mutant. percent response, % at 10 µM. hit rate 0.35% among 290,000; in the data active = percent response above about 24%, passing the limit was not always enough
# Beta2AR agonist: agonists of human beta-2 adrenergic receptor inducing internalization; P07550; Am2.2-beta2AR cells, FAP receptor internalization, flow cytometry; response, % (concentration not given with the values); hit rate 0.43% among 340,000; AID 504454;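 active = response above a set limit, near 3 SD of response in nonfluorescent compounds, cut at about 42% in these data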
# MEKK2 WT-MEK5: raises or lowers MEK5 binding to wildtype human MEKK2 PB1 domain; hit rate 1.1% among 290,000; bead flow cytometry, Alexa488-MEK5 binding to MEKK2 WT; actives lie on both sides; AID 1531; binding response (% of control), % at 10 µM; in the data active = binding response below about 67% or above about 130%
# ATG4B inh: ATG4B (human) cysteine protease inhibition. Q9Y4P1. ATG4B cleavage of LC3-PLA2, NBD-HPC fluorescence, 1 h. inhibition, % at 8.33 µM. hit rate 0.51% among 340,000. AID 504462; in the data active = inhibition above about 40%
# MEKK2wt confirm: raises or lowers MEK5 binding to wildtype human MEKK2, retest | AID 1892 | shares compounds with MEKK3 PB1 HTS | bead flow cytometry, Alexa488-MEK5 binding to MEKK2 WT; actives lie on both sides | binding response (% of control), % at 10 µM | hit rate 2.4% among 5,900; in the data active = binding response below about 16% or above about 210%; inactive = in between
# MEKK2mut-MEK5: signal of MEK5 binding to mutant human MEKK2, retest; shares compounds with MEKK3 PB1 HTS; hit rate 2% among 5,900; bead flow cytometry, Alexa488-MEK5 binding to MEKK2 mutant; percent response, % at 10 µM; in the data active = percent response mostly above about 71%, no sharp cut-off; inactive = mostly below about 38%;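 note: higher means compound restores mutant binding toward wildtype level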
# MEKK3 confirm: confirmation of inhibitors of MEK5 binding to human MEKK3 | shares compounds with MEKK3 PB1 HTS | bead flow cytometry, Alexa488-MEK5 binding to MEKK3; hits give low values | binding response (% of control), % at 10 µM | hit rate 1.8% among 5,900;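 active = binding response below 72% of control, or above a set upper limit, though filed actives all read lower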;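 note: lower values mean stronger disruption of MEK5 binding to MEKK3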
# A number is an active result; - = inactive; . = no result shown; [ ] = another dose, or the depositor's remark.
SMILES,Dynein cargo inh,MEKK3 PB1 HTS,MEKK2mut PB1 HTS,Beta2AR agonist,MEKK2 WT-MEK5,ATG4B inh,MEKK2wt confirm,MEKK2mut-MEK5,MEKK3 confirm
Cn1c(=O)n(C)c2cc(S(=O)(=O)NCCOCCO)ccc21,-,2.0[inhibitor],-,-,-1.0[inhibitor],-,-,-,-
COC(=O)C1CCN(Cc2ccc(OCCCN3CCN(c4ccc([N+](=O)[O-])cc4)CC3)cc2)CC1,-,-,-,-,144,-,-,-,-
COc1cc(/C=C(\C#N)C(=O)NCCc2ccccc2)cc(OC)c1O,-,-,-,-,-,-,.,.,.
CC(C)[C@H](NC(N)=O)C(=O)Nc1ccc(Oc2ccccc2)cc1,-,42[inhibitor],-,-,-,-,-,-,-
CCOc1ncccc1C(=O)Nc1cc(S(=O)(=O)N2CCCCC2)ccc1C,.,.,.,-,.,-,.,.,.
COc1ccc(C(=O)Nc2ccc3nc(N4CCN(C)CC4)cc(C)c3c2)c(OC)c1,.,-,24,-,156,-,-,-,-
COc1ccc(/C=N/Nc2ccc(C(=O)O)cc2)c(OC)c1OC,.,-,-,-,-,-,.,.,.
CCN(CCNC(=O)C1CCN(S(=O)(=O)c2c(C)noc2C)CC1)c1ccccc1,-,-,-,-,-,-,.,.,.
CCN(CC)C(=O)c1cc(C(C)(C)C)c(O)c(C(C)(C)C)c1,-,128,-,-,-,-,-,-,-
O=C(OCc1nnc(-c2ccc(Cl)cc2)o1)c1ccncc1,-,-,-,-,-,-,.,.,.
COc1cccc(NC(=S)NN2C(C)CCCC2C)c1 (stereo not drawn),-,132.0,-,-,-,-,-,-,-
CN1CCc2c(sc3c2C(=O)NC(c2ccc(-c4cccc(Cl)c4)o2)N3)C1 (stereo not drawn),-,-,-,-,170,-,-,-,-
C[N+](C)(C)C/C=C1/COCO1,-,-,27,-,-,-,-,-,-
Cc1ccc(CSc2nnc(C)c(=O)n2N)cc1,-,131,-,-,-,-,-,-,-
COc1cc(C)ccc1OCCCCNCc1ccccc1,.,-,-,-,-,-,.,.,.
O=C(Nc1cccc(-c2cccc(F)c2)c1)C1CCN(C2CCC2)CC1,.,-,-,-,146,-,-,-,-
COc1cccc(-c2ccc(NC(=O)C3CCCN(Cc4cc(C)[nH]n4)C3)cc2)c1 (stereo not drawn),.,-,-,-,-,-,.,.,.
CCC(=O)N(CCC1(C(C)C)CCOC(C)(C)C1)C(C)c1cccs1 (stereo not drawn),-,-,-,-,-,-,.,.,.
Cn1c(CC(=O)Nc2ccc(F)cc2)c(Sc2ccccc2)c2ccccc21,-,-,54.0,-,-,-,-,-,-
CCN1CCN(C(c2cccc(OC)c2OC)c2nnnn2Cc2ccco2)CC1 (stereo not drawn),-,-,-,-,-,-,.,.,.
CCCCC1=CC2=C(c3ccco3)C(=O)C(C)(OC(=O)c3ccc(OC)cc3)C(=O)C2=CN1Cc1ccc2c(c1)OCO2 (stereo not drawn),-,-,-,-,138,-,-,-,-
Cc1ccc(C(CNS(=O)(=O)c2ccc(F)cc2C)N2CCN(C)CC2)cc1 (stereo not drawn),.,.,.,-,.,-,.,.,.
Cc1ccc(-c2cc(C(=O)Nc3ccc(S(=O)(=O)N4CC(C)OC(C)C4)cc3)[nH]n2)c(O)c1 (stereo not drawn),-,-,-,-,-,-,.,.,.
Cc1c(C)c(C)c(S(=O)(=O)Nc2ccc3[nH]c(=O)[nH]c3c2)c(C)c1C,.,-,-,-,-,-,.,.,.
Cc1c2cnn(CC(=O)NCCN3CCOCC3)c(=O)c2c(C)n1Cc1ccccc1,.,-,-,-,-,-,.,.,.
O=C(NCc1ccc(Cl)cc1)c1cc2c(s1)CS(=O)(=O)C2,.,-,-,-,-,-,.,.,.
O=C(Nc1cccc(-c2cccc(Cl)c2)c1)C1CCN(Cc2ccccn2)CC1,.,-,-,-,140.0,-,-,-,-
CCOC(=O)/C(=C\c1ccccc1)C(=O)c1cc(C(C)=O)c(Nc2ccccc2)s1,-,-,-,-,-,-,.,.,.
CCOC(=O)CN1C=C(c2ccc3ccccc3n2)C(C[N+](=O)[O-])c2ccccc21 (stereo not drawn),-,-,82,-,67,-,-,-,-
